Here are results for 90 compounds from PubChem BioAssay AID651647 (Sanford-Burnham Center for Chemical Genomics, 2012).

In all, about 360,000 compounds went through this assay and about 220 (0.061%) were called active. For the sample, actives were picked, then their nearest neighbours and some compounds at random. Values without a mark were called inactive.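 The calls were made as follows: active = GFP/RFP ratio change of at least 30% with cell ATP level not reduced by more than half and red fluorescence within 50% of control; inactive = the rest, inconclusive results apart.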

This assay addresses Matrix metalloproteinase-14 (Homo sapiens) (UniProt P50281). In words: MT1-MMP activation inhibitors, cellular reporter – HT1080 RFP-PRO-GFP cells, GFP/RFP fluorescence, primary screen (AID 651647). To be noted: overnight, at 20 µM, active compounds read high, percent of plate control window, DMSO zero. In short, it runs like this: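 Test system: HT1080 RFP-PRO-GFP cells; Benchmarks: DMSO and RFP-L50D-GFP cell wells; Timing: cells overnight before dosing, compound overnight, 37 °C, 5% CO2; Compound: one 20 µM compound dose with 1% DMSO; Read-out: GFP/RFP fluorescence ratio.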
As to `CN(C)CCCn1c(SCc2ccc(Cl)cc2)nnc1-c1ccncc1`, the GFP/RFP ratio change is 1.22%.

Regarding `O=C(CCN1CCN(C/C=C/c2ccccc2)CC1)Nc1cccc(F)c1`, the GFP/RFP ratio change is 5.08%.

On to `Cc1ccccc1C(=O)O`, for which the GFP/RFP ratio change is -0.112%.

Regarding `CC(C)(C)OC(=O)N1CCN(C(=O)c2[nH]c(C(F)(F)F)nc2-c2ccccc2)CC1`, the GFP/RFP ratio change is 3.61%.

For `Cc1cc(OCc2ccc(C(=O)Nc3ccc(C(=O)O)cc3)o2)ccc1Cl`, the GFP/RFP ratio change is 1.24%.

Regarding `COCCNC(=O)COc1ccc(N(C)S(=O)(=O)c2ccc3ccccc3c2)cc1`, the GFP/RFP ratio change was 0.935%.

As for `O=C(NCCCn1ccnc1)C1CCCN(S(=O)(=O)c2cc(Cl)ccc2Cl)C1` (stereo not given), the GFP/RFP ratio change was 0.609%.

Turning to `Cc1cc(OC(=O)c2ccc(Cl)cc2)cc(=O)n1C`, the GFP/RFP ratio change is 0.208%.

Consider `CSc1ncccc1C(=O)N1CCCC(Nc2ccc(F)c(F)c2)C1` (stereo not given), for which the GFP/RFP ratio change was 0.99%.

On to `O=c1ccc2c(-c3ccccc3S(=O)(=O)O)c3ccc(O)c(O)c3oc-2c1O`, for which the GFP/RFP ratio change was 49.3% (active).

Turning to `CC1(C)CC(=O)NC=C(c2ccccc2)C1`, the GFP/RFP ratio change was 0.817%.

Consider `CCOC(=O)C1C(c2ccc(OC)c(OC)c2)c2c([nH][nH]c2=O)CC1(C)O` (stereo not given), for which the GFP/RFP ratio change is 4.39%.

For the compound `O=C1CCN(Cc2ccccc2)CCN1[C@H](CSc1ccccc1)c1ccccc1`, the GFP/RFP ratio change was -2.64%.

Turning to `COc1cc(C2C(N3C(=O)c4ccccc4C3=O)C(=O)N2c2ccc(C)c(C)c2)cc(OC)c1OC` (stereo not given), the GFP/RFP ratio change is 4.49%.

For the compound `CN(C(=O)c1cccc(NC(=O)C2CCN(C(=O)OC(C)(C)C)CC2)c1)C1CCC1`, the GFP/RFP ratio change is 6.42%.

In the case of `CCC(C(=O)NCc1ccc(OC)cc1)n1nc(C)n2c(cc3occc32)c1=O` (stereo not given), the GFP/RFP ratio change is -2.32%.

Regarding `Cc1cccc(C)c1NC(=O)C1(C)c2cccc[n+]2CC(=O)N1Cc1cccs1` (stereo not given), the GFP/RFP ratio change is -3.13%.

For `Cc1ccc(Nc2ccccc2N)cc1`, the GFP/RFP ratio change was -12%.

`CC1(C)CC(=O)C(N=Nc2ccc(S(=O)(=O)N3CCCCCC3)cc2)=C(O)C1`: the GFP/RFP ratio change was 3.46%.

As to `CCc1ccc(C2N3CC4([N+](=O)[O-])CN2CC([N+](=O)[O-])(C3)C4(C)C)cc1` (stereo not given), the GFP/RFP ratio change is -2.43%.

Regarding `O=C(O)CC(Cn1cnnn1)c1ccccc1` (stereo not given), the GFP/RFP ratio change is -0.417%.

As to `O=C(Nc1ccn(CCCNCc2ccc3[nH]ccc3c2)c(=O)n1)OCc1ccccc1`, the GFP/RFP ratio change was -0.535%.

`COc1cccc(NC(=O)Cn2c3ccc(F)cc3c3nc4n(c(=O)c32)CCS4)c1`: the GFP/RFP ratio change is 1.54%.

Consider `Cc1ccc(NC(=O)COc2coc(CN3CCc4ccccc4C3)cc2=O)cc1Cl`, for which the GFP/RFP ratio change was -6.33%.

For the compound `CC1CC(C)CN(CCCNC(=O)Cn2ncc3c([nH]c4ccccc43)c2=O)C1` (stereo not given), the GFP/RFP ratio change is -6.2%.

Take `COc1cc(C(=S)NCc2ccccc2)cc(Br)c1O`: the GFP/RFP ratio change was 4.38%.

In the case of `C/C(=N\c1nc2ccccc2n1C)c1cc(Cl)ccc1O`, the GFP/RFP ratio change was 1.93%.

On to `COc1ccc(S(=O)(=O)N2CCC(C(=O)NCCC(=O)NCc3cccc(OC)c3)CC2)cc1`, for which the GFP/RFP ratio change was 0.341%.

Turning to `O=C(NC1CCCC1)C(c1ccc(Cl)cc1)N(C(=O)c1csnn1)C1CC1` (stereo not given), the GFP/RFP ratio change was -4.04%.

For `N/C(=N\OS(=O)(=O)c1cccc([N+](=O)[O-])c1)c1ccncc1`, the GFP/RFP ratio change was 1.12%.

Turning to `CC(C)[C@H](NC(=O)N1CCn2c1nc1ccccc12)C(=O)NCCc1ccccc1`, the GFP/RFP ratio change is 1.13%.

With `O=C(COC(=O)c1ccc(NS(=O)(=O)c2cccs2)cc1O)Nc1ccc(F)cc1`, the GFP/RFP ratio change is 4.53%.

`CC1(C)OC(=O)C2=C(C[C@@H](C3CCCCC3)O[C@@H]2c2ccc(Cl)cc2)O1`: the GFP/RFP ratio change is -0.857%.

Regarding `Cc1cc(C)cc(Oc2nc3c(C)cccn3c(=O)c2/C=C(\C#N)C(=O)NC2CCS(=O)(=O)C2)c1` (stereo not given), the GFP/RFP ratio change was -5.71%.

With `O=C(c1cccc(S(=O)(=O)N2CCCC2)c1)N(Cc1ccco1)C1CCS(=O)(=O)C1` (stereo not given), the GFP/RFP ratio change was -1.85%.

Regarding `Cc1cc(C)c(C#N)c(SCS(=O)c2ccc(C(C)(C)C)cc2)n1` (stereo not given), the GFP/RFP ratio change was 3.13%.

On to `CCOc1ccc(CCNC(=O)COC(=O)C2CCN(S(=O)(=O)c3ccccc3)CC2)cc1OCC`, for which the GFP/RFP ratio change is 2.91%.

Consider `CN1CC(c2ccccc2)C2(COc3ccccc3C2=O)C12C(=O)Nc1ccccc12` (stereo not given), for which the GFP/RFP ratio change was -4.6%.

For the compound `Brc1ccc(Nc2c3c(nc4ncnn24)CCC3)cc1`, the GFP/RFP ratio change was 1.92%.

On to `O=c1[nH]snc1-c1c(Cl)cccc1Cl`, for which the GFP/RFP ratio change was -2.44%.

Take `O=C(c1ccc(F)c(S(=O)(=O)N2CCOCC2)c1)N(CCc1ccccc1)Cc1ccccc1`: the GFP/RFP ratio change is -8.33%.

On to `COc1ccccc1NC1=NC(c2ccc(Cl)cc2)N=C(N)N1` (stereo not given), for which the GFP/RFP ratio change is -2.9%.

As for `Cc1ccccc1S(=O)(=O)NC(=O)C1(C)CCN1C(=O)C1(c2ccc(Cl)cc2)CC1` (stereo not given), the GFP/RFP ratio change was 0.579%.

For the compound `CCN(CC(=O)Nc1ccc(NC(C)=O)cc1)C(=O)C1CC(=O)N(c2ccc3c(c2)OCCO3)C1` (stereo not given), the GFP/RFP ratio change is 1.76%.

Regarding `O=C(c1cccc(Cl)c1)N1CCN(Cc2ccccc2)CC1`, the GFP/RFP ratio change is 30.7% (active).

Take `O=C(CP(=O)(c1ccccc1)c1ccccc1)N1CCOCC1`: the GFP/RFP ratio change is 1.97%.

In the case of `COc1ccc(C)cc1Nc1nc(-c2c(C)[nH]c3ccccc23)cs1`, the GFP/RFP ratio change was 47.3% (active).

Turning to `CN(C(=O)CSc1cccc[n+]1[O-])C1CCCCC1`, the GFP/RFP ratio change was 9.34%.

As for `CCc1ccnc(NC(=O)Nc2ccc(OCc3ccccc3)cc2)c1`, the GFP/RFP ratio change is 3.94%.

In the case of `COC(=O)c1cnc(Nc2cc(C)ccc2OC)c2ccccc12`, the GFP/RFP ratio change is -1.73%.

`CCOc1ccc(NC(=O)CN(C)C(=O)CSc2ccccc2)cc1OCC`: the GFP/RFP ratio change is -8.63%.

For the compound `O=C(CSc1nnc(-c2ccoc2)o1)N1CCOCC1`, the GFP/RFP ratio change is -1.67%.

Take `Cn1c(=S)sc2ccc3ccccc3c21`: the GFP/RFP ratio change was 2.62%.

Regarding `O=S1(=O)CCOC[C@H](Cc2ccccc2)N1Cc1ccccc1Br`, the GFP/RFP ratio change was -1.83%.

For the compound `C[C@@H]1CN([C@@H](C)CO)C(=O)c2cc(Br)cnc2O[C@@H]1CN(C)C(=O)C1CCCCC1`, the GFP/RFP ratio change was 5.19%.

Consider `O=c1cnnc(Nc2ccccc2)[nH]1`, for which the GFP/RFP ratio change was 7.04%.

Regarding `N#C[C@]1(S(=O)(=O)c2ccccc2)C[C@@H]2ON=C(c3cccc(Br)c3)[C@@H]2C1`, the GFP/RFP ratio change was 2.88%.

In the case of `CC1(C)N=C(c2ccccn2)C(C)(C)N1O`, the GFP/RFP ratio change was -4.4%.

On to `O=C(Nc1ccc(N2CCOCC2)nc1)c1c(F)cccc1F`, for which the GFP/RFP ratio change was -1.38%.

For the compound `COc1ccc(CC(NC(C)=O)C(=O)N2CCN(C(=O)Nc3cccc(Cl)c3)CC2)cc1OC` (stereo not given), the GFP/RFP ratio change is -3.43%.

For the compound `O=C(CSc1nc(C2CC2)nc2ccccc12)Nc1cccc(O)c1`, the GFP/RFP ratio change is -3.6%.

As to `CCCc1nc(-c2ccccc2O)n(-c2ccccc2)n1`, the GFP/RFP ratio change was 1.17%.

For `O=C(COc1ncnc2c(Cl)cc(Cl)cc12)N1CCN(S(=O)(=O)c2ccccc2)CC1`, the GFP/RFP ratio change was -1.19%.

`O=C(Cc1ccccn1)c1ccc(O)cc1O`: the GFP/RFP ratio change is -2.78%.

For the compound `O=C(c1cccc(S(=O)(=O)N2CCCCCC2)c1)N1CCN(Cc2ccccc2)CC1`, the GFP/RFP ratio change is -4.24%.

`N/C(=N\c1nc2ccccc2o1)NC(=O)C(Cc1ccccc1)N1C(=O)c2ccccc2C1=O` (stereo not given): the GFP/RFP ratio change is -6.5%.

Consider `CCCCCCN1C[C@H](O)[C@@H](n2cc(C3CC3)nn2)C[C@@H]1c1ccc(Cl)cc1`, for which the GFP/RFP ratio change was 2.78%.

`O=C1CCCC(O)=C1N=Nc1ccc2ncsc2c1`: the GFP/RFP ratio change was 4.19%.

On to `COc1ccc(CCN2CC(C(=O)NCCN3CCNC3=O)CCC2=O)cc1` (stereo not given), for which the GFP/RFP ratio change was 0.0278%.

For the compound `O=C1NC[C@H](CCCCN2C[C@H](Cc3ccc(O)cc3)N(CC3CCCCC3)C(=O)C2=O)N(CCc2ccccc2)C1=O`, the GFP/RFP ratio change was 1.64%.

With `O=C(NCCN1CCOCC1)c1ccccc1N1C(=O)[C@@H]2Cc3c([nH]c4ccccc34)C(c3cccc(Cl)c3)N2C1=O` (stereo not given in full), the GFP/RFP ratio change is -1.74%.

`CNC(=O)c1[nH]cnc1C(=O)N[C@@H](CC(C)C)C(=O)OCc1ccccc1`: the GFP/RFP ratio change is 3.79%.

Regarding `CCN(CC)C(=O)Oc1ccc(Br)cc1C(=O)Nc1ccc(F)c(Cl)c1`, the GFP/RFP ratio change was -4.63%.

Turning to `O=C(CSc1nnc(-c2ccc([N+](=O)[O-])cc2)o1)Nc1ccccn1`, the GFP/RFP ratio change is 3.02%.

For `CCCCCCCCOC1OC(CO)C(O)C(O)C1NC(C)=O` (stereo not given), the GFP/RFP ratio change is 0.0413%.

Turning to `O=C1c2ccccc2C(=O)N1CC1c2ccccc2CCN1S(=O)(=O)c1ccccc1` (stereo not given), the GFP/RFP ratio change is -1.81%.

`Cc1ccc(C(=O)OCC(=O)Nc2ccc(Cl)cn2)cc1S(=O)(=O)N1CCOCC1`: the GFP/RFP ratio change is 2.27%.

Consider `CCOC(=O)C1(O)CC(C)=NN1C(=O)c1cccc(Br)c1` (stereo not given), for which the GFP/RFP ratio change is 7.72%.

In the case of `N#CCSc1nc2ccc(N3CCOCC3)cc2c(=O)n1CCc1ccccc1`, the GFP/RFP ratio change is 9.47%.

In the case of `COC(=O)CN1C(=O)[C@H]2[C@@H](/C=C/c3ccccc3)N3C(=O)CN(Cc4ccccc4)C(=O)[C@@]3(Cc3ccccc3)[C@H]2C1=O`, the GFP/RFP ratio change was 2.05%.

In the case of `CCOC(=O)C1C(C)C(C(C)(C)C)N(S(=O)(=O)c2ccc(C)cc2)C1c1ccccc1` (stereo not given), the GFP/RFP ratio change is -10.4%.

On to `CCOC(=O)/C(N=Nc1cc(C(=O)O)cc(C(=O)O)c1)=C(\O)CCl`, for which the GFP/RFP ratio change was -3.33%.

With `Cc1ccc2c(c1)N(CC(=O)NCCCN1CCCCC1)C(=O)c1cccnc1O2`, the GFP/RFP ratio change is 1.06%.

Turning to `Cc1[nH]c2ccccc2c1-c1ccc(Cl)nn1`, the GFP/RFP ratio change was -0.969%.

On to `CCOC(=O)c1cnc2c(c(C)nn2CC)c1Cl`, for which the GFP/RFP ratio change is 2.11%.

Regarding `O=C(NNc1c2ccccc2nc2ccccc12)c1cc2ccccc2cc1O`, the GFP/RFP ratio change is 55.7% (active).

In the case of `CCN(CC)C(=O)N1CCN(C(=O)c2ccc(C)cn2)CC1`, the GFP/RFP ratio change was 4.93%.

Consider `C/C(=C\c1ccco1)CN1CCC(N2CCC(C(=O)N3CCOCC3)CC2)CC1`, for which the GFP/RFP ratio change is 0.944%.

On to `O=C(C1CCN(S(=O)(=O)Cc2ccccc2)CC1)N1CCCc2ccccc21`, for which the GFP/RFP ratio change is -2.92%.

Consider `COCCCNC(=O)/C(C#N)=C/c1c(N2CCCCCC2)nc2ccccn2c1=O`, for which the GFP/RFP ratio change was -0.526%.
